{"source": "paper PMC3558928", "about": "(Chemistry & biology, 2013)", "key": {"[1]": {"target": "BLM^full-length (Homo sapiens, UniProt P54132)", "sequence (P54132 whole entry)": "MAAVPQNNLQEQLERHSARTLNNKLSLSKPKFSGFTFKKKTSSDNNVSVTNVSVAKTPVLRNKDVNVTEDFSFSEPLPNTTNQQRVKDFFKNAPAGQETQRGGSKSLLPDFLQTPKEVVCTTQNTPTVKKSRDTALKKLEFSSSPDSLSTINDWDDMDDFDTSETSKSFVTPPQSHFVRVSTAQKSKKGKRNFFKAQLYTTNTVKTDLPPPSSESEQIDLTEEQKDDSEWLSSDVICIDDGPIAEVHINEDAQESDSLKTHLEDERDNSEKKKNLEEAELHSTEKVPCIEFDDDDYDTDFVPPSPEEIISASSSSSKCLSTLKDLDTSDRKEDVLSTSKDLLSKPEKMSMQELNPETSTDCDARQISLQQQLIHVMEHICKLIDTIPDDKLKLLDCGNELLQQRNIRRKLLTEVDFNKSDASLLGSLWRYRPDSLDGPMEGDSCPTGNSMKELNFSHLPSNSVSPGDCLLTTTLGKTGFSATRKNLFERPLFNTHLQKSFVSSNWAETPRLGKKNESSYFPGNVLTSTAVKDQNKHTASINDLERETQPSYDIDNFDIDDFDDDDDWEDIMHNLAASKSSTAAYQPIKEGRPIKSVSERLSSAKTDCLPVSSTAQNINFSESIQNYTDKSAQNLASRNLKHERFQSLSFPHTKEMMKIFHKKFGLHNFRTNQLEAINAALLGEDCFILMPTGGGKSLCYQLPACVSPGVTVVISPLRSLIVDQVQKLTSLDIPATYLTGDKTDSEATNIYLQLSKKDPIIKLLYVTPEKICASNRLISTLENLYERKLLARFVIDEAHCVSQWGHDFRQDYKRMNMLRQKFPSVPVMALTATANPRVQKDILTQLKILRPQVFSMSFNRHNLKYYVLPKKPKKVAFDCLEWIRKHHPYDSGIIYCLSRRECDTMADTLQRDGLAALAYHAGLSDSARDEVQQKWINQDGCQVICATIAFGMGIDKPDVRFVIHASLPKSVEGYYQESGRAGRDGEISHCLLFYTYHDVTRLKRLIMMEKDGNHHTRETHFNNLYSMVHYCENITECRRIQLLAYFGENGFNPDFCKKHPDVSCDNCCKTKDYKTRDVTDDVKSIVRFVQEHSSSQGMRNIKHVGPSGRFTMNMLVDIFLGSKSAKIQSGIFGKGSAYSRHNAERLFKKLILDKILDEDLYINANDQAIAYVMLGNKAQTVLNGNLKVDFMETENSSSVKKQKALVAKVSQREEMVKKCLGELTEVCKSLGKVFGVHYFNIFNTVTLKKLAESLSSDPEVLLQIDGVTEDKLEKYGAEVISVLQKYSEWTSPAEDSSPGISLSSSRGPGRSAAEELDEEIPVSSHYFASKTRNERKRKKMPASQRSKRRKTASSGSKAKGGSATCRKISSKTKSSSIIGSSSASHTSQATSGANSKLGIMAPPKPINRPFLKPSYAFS", "test": "Gel-based DNA unwinding assay, forked duplex, full-length BLM", "type": "biochemical"}, "[2]": {"target": "E. coli UvrD helicase (Escherichia coli, UniProt P03018)", "sequence (P03018 whole entry)": "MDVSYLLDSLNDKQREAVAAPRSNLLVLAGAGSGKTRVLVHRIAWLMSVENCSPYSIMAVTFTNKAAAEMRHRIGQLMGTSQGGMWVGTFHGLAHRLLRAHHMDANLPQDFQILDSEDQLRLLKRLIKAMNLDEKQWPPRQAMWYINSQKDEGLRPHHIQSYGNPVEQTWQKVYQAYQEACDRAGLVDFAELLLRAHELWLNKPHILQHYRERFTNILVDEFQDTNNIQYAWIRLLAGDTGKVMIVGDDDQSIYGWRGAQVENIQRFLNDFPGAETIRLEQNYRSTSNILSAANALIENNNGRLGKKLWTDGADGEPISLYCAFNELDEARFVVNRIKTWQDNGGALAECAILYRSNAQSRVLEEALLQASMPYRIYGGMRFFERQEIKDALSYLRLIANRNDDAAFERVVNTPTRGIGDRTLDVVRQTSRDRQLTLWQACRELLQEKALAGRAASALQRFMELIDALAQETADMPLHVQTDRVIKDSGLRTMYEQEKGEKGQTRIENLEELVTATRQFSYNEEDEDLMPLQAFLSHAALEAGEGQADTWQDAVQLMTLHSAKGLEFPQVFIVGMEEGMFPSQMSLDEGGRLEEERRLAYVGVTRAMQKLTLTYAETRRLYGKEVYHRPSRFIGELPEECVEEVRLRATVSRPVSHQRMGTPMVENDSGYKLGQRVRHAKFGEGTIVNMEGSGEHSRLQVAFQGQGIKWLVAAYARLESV", "test": "Gel-based DNA unwinding assay, UvrD", "type": "biochemical"}, "[3]": {"tested_on": "PSNF5 cells", "test": "Sister chromatid exchange", "type": "cell-based, human"}, "[4]": {"target": "T1, BLM (Homo sapiens, UniProt P54132)", "T1 sequence (P54132 whole entry)": "as the sequence (P54132 whole entry) above", "test": "ssDNA-dependent ATPase activity of BLM", "type": "biochemical"}, "[5]": {"tested_on": "PSNF5 cells", "test": "Clonogenic survival, sensitization to aphidicolin, PSNF5", "type": "cell-based, human", "settings": "ML216 24 hours before aphidicolin, p<0.01", "how_it_was_run": "(§1)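 Isogenic SV40-transformed Bloom syndrome fibroblasts (GM08505 background): PSNF5 stably expresses Flag-tagged BLM, PSNG13 carries empty vector. Cells were exposed to test compound for 24 hr, then aphidicolin was added at graded concentrations for a further 24 hr. Cells were washed and grown in drug-free medium for up to 12 days to form colonies. Survival curves come from three independent experiments (mean, SD).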"}, "[6]": {"tested_on": "WRN^+ and WRN^− cells", "test": "Aphidicolin sensitization of WRN+ and WRN− fibroblasts", "type": "cell-based, human"}, "[7]": {"tested_on": "PSNG13 cells", "test": "Clonogenic survival, sensitization to aphidicolin, PSNG13", "type": "cell-based, human", "how_it_was_run": "as §1"}, "[8]": {"tested_on": "PSNG13 cells", "test": "Sister chromatid exchange", "type": "cell-based, human", "how_it_was_run": "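Stable transfectants of SV40-transformed Bloom syndrome fibroblast line GM08505 were used: PSNF5 (Flag-BLM) and PSNG13 (empty vector). Cells were left untreated or exposed to test compound, with exposures in the 24–72 hr range. Sister chromatid exchanges were scored as frequency per chromosome and number per chromosome.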"}, "[9]": {"tested_on": "WRN^+ and WRN^− cells", "test": "Proliferation of WRN+ and WRN− fibroblasts", "type": "cell-based, human"}, "[10]": {"target": "T1, BLM", "test": "Electrophoretic mobility shift assay", "type": "binding", "settings": "ssDNA or forked duplex; increasing concentrations"}, "[11]": {"tested_on": "PSNF5 cells", "test": "γ-H2AX focus formation after mitomycin C, PSNF5", "type": "cell-based, human", "settings": "ML216 and MMC versus MMC alone, p<0.05"}, "[12]": {"target": "T1, BLM", "test": "BLM disruption of D-loop, Holliday junction and G-quadruplex substrates", "type": "biochemical"}, "[13]": {"tested_on": "PSNG13 cells", "test": "γ-H2AX focus formation after mitomycin C, PSNG13", "type": "cell-based, human", "settings": "with or without MMC, p>0.05"}, "[14]": {"target": "RecQ5 (Homo sapiens, UniProt O94762)", "sequence (O94762 whole entry)": "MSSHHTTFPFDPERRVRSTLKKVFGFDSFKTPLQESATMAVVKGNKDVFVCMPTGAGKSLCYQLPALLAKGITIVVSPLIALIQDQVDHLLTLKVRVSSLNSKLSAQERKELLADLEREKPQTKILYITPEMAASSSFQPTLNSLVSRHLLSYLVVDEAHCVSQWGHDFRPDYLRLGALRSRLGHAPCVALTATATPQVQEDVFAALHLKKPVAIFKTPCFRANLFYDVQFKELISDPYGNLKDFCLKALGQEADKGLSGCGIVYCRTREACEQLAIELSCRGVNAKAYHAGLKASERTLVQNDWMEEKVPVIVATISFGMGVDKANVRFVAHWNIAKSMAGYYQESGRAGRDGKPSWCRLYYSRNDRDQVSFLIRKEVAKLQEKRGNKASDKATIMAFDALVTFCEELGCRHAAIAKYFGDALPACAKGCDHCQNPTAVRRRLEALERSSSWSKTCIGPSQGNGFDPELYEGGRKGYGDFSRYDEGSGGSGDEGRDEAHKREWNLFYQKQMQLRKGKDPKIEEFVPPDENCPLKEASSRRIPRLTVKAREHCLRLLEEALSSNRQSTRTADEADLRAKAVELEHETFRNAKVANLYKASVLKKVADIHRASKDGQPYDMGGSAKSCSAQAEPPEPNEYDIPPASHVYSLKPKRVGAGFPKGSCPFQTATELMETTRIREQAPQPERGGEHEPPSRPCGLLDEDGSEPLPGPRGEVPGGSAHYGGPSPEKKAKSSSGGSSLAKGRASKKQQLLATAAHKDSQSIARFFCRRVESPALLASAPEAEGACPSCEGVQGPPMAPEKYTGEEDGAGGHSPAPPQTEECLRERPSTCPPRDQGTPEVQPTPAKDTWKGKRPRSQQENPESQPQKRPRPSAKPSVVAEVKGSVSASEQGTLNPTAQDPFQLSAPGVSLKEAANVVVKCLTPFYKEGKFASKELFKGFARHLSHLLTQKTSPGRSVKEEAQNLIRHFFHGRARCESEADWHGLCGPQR", "test": "Gel-based DNA unwinding assay, RECQ5", "type": "biochemical"}, "[15]": {"tested_on": "PSNG13 cells", "test": "WST-1 proliferation assay, PSNG13", "type": "cell-based, human", "settings": "PSNG13 (BLM−); 24–72 hours"}, "[16]": {"tested_on": "PSNF5 cells", "test": "WST-1 proliferation assay, PSNF5", "type": "cell-based, human", "settings": "PSNF5 (BLM+); 24–72 hours"}, "[17]": {"tested_on": "human cells", "test": "Cell cycle checkpoint responses in cells", "type": "cell-based", "settings": "50µM, 24 hours; data not shown"}, "[18]": {"target": "T2, RecQ1 (Homo sapiens, UniProt P46063)", "T2 sequence (P46063 1-649)": "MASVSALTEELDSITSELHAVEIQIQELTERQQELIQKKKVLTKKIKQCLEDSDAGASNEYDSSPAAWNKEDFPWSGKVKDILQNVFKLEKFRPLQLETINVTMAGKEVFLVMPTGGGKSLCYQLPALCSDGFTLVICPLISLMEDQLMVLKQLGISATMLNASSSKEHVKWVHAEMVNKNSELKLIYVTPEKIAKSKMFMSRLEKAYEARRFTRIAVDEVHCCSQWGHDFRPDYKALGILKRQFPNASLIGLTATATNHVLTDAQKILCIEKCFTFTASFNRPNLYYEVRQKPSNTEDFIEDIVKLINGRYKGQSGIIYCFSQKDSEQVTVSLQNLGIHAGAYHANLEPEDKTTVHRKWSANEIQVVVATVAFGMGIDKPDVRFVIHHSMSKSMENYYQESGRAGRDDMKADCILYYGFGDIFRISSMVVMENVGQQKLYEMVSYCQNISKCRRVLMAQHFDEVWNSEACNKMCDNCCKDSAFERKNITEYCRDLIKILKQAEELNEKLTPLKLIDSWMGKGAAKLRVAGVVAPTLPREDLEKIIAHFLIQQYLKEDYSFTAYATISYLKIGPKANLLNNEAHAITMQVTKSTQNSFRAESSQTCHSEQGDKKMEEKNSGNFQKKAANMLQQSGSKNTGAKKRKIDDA", "test": "Gel-based DNA unwinding assay, RECQ1", "type": "biochemical"}, "[19]": {"target": "WRN^short (WRN^500–946) (Homo sapiens, UniProt Q14191)", "sequence (Q14191 500-946)": "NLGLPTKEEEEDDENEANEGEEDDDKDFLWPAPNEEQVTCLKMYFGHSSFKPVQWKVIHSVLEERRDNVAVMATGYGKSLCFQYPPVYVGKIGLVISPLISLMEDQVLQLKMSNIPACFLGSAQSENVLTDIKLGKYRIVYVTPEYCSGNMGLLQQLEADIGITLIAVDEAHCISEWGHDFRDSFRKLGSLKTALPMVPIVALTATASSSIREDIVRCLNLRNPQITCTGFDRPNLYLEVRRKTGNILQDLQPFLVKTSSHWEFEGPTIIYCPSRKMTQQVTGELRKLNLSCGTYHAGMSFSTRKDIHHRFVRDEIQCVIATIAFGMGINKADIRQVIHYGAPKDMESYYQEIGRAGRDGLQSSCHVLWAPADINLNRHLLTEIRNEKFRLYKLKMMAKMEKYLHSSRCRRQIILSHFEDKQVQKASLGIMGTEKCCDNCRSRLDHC", "test": "Gel-based DNA unwinding assay, truncated WRN", "type": "biochemical"}, "[20]": {"target": "WRN^long (full length WRN) (Homo sapiens, UniProt Q14191)", "test": "Gel-based DNA unwinding assay, full length WRN", "type": "biochemical"}, "[21]": {"target": "T1, BLM", "test": "Fluorescence polarization assay of BLM binding to TAMRA-labeled oligonucleotide", "settings": "dilution series; no nucleotide, ADP or ATP"}, "[22]": {"target": "T1, BLM", "test": "Traditional helicase assay, radiolabeled forked duplex, PAGE", "type": "biochemical", "how_it_was_run": "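Substrate was gel-purified and dialysed, and its concentration was set by scintillation counting. Reactions held at most 1% DMSO. Unwinding to ssDNA was resolved by PAGE and expressed as percent unwinding against untreated (0%) and heat-denatured (100%) controls. IC50 came from nonlinear regression.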"}, "[23]": {"target": "BLM^636–1298 (Homo sapiens, UniProt P54132)", "sequence (P54132 636-1298)": "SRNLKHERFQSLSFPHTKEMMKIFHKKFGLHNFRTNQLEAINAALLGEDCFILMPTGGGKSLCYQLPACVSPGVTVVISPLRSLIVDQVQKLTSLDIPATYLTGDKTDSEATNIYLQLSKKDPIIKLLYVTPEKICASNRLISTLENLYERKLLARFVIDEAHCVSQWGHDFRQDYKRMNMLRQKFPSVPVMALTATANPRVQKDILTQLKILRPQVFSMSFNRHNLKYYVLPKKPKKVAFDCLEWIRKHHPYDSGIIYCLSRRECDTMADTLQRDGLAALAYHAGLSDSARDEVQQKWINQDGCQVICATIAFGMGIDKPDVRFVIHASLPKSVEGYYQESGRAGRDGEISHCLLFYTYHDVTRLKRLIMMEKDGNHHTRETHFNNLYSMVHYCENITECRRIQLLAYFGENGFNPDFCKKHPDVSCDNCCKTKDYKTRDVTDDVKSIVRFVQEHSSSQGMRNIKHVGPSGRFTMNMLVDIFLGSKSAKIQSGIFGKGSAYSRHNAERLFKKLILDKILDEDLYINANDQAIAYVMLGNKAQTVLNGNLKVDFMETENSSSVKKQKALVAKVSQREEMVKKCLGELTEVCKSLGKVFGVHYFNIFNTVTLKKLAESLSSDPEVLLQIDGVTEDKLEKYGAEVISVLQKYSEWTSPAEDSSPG", "test": "Fluorescence-quenching qHTS assay of BLM DNA unwinding", "type": "biochemical", "how_it_was_run": "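Quenched-fluorescence unwinding screen used bacterially expressed truncated BLM (residues 636–1298). The forked duplex substrate carries tetramethylrhodamine at the 3' end of one strand and Black Hole Quencher-2 at the 5' end of the complement. ATP-dependent unwinding raises fluorescence. Inhibition is the signal loss relative to DMSO-only controls, run as dose-response (qHTS).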"}}}
{"smiles": "O=C(Nc1ccc(F)c(C(F)(F)F)c1)Nc1nnc(-c2ccncc2)s1", "note": "[ML216]", "values": [{"measurement": "sensitivity of BLM versus WRN (based on IC50 values)", "setting": "[1]", "value": 1.7, "unit": "fold"}, {"measurement": "IC50", "setting": "[2]", "value": "> 50", "unit": "µM"}, {"measurement": "inhibition of helicase activity", "setting": "[2]; at 50 µM", "value": "only very modest inhibition"}, {"measurement": "frequency of sister chromatid exchanges (SCEs)", "setting": "[3]", "value": "statistically significant increase"}, {"measurement": "frequency of SCEs, short exposure", "setting": "[3]; present only during the last 8 hours", "value": "statistically significant increase in the frequency of SCEs"}, {"measurement": "mode of inhibition of ATPase activity with respect to ATP", "setting": "[4]", "value": "non-competitive"}, {"measurement": "sensitivity to aphidicolin", "setting": "[5]", "value": "increased the sensitivity"}, {"measurement": "sensitization to aphidicolin, WRN^+ versus WRN^− cells", "setting": "[6]", "value": "similarly sensitized both cell types"}, {"measurement": "sensitivity to aphidicolin", "setting": "[7]", "value": "no sensitizing effect"}, {"measurement": "frequency of sister chromatid exchanges (SCEs)", "setting": "[8]", "value": "not in PSNG13 cells"}, {"measurement": "inhibition of proliferation, WRN^+ versus WRN^− cells", "setting": "[9]", "value": "equally well"}, {"measurement": "effect on DNA binding by BLM (EMSA)", "setting": "[10]", "value": "displacement of either ssDNA or forked duplex DNA from a complex with BLM"}, {"measurement": "γ-H2AX focus formation", "setting": "[11]", "value": "statistically significant reduction"}, {"measurement": "inhibition of BLM's G-quadruplex disrupting activity", "setting": "[12]", "value": "only very modest inhibition"}, {"measurement": "inhibition of disruption of the D-loop substrate", "setting": "[12]; 50 µM", "value": "only at high concentrations"}, {"measurement": "inhibition of disruption of the Holliday junction substrate", "setting": "[12]; 50 µM", "value": "only at high concentrations"}, {"measurement": "γ-H2AX focus formation", "setting": "[13]", "value": "no significant effect"}, {"measurement": "IC50", "setting": "[14]", "value": "> 50", "unit": "µM"}, {"measurement": "inhibition of helicase activity", "setting": "[14]; at 50 µM", "value": "only very modest inhibition"}, {"measurement": "effect on cell proliferation", "setting": "[15]", "value": "not of PSNG13 cells"}, {"measurement": "effect on cell proliferation", "setting": "[16]", "value": "inhibitor of the proliferation of PSNF5 cells"}, {"measurement": "cell cycle arrest in G1/S or G2/M", "setting": "[17]", "value": "did not cause cell cycle arrest"}, {"measurement": "phosphorylation of ATM or ATR targets, including CHK1 and CHK2", "setting": "[17]", "value": "did not appear to cause phosphorylation"}, {"measurement": "IC50", "setting": "[18]", "value": "> 50", "unit": "µM"}, {"measurement": "inhibition of helicase activity", "setting": "[18]; at 50 µM", "value": "only very modest inhibition"}, {"measurement": "IC50", "setting": "[19]", "value": 12.6, "unit": "µM"}, {"measurement": "sensitivity of full length WRN versus WRN^500–946 (based on IC50 values)", "setting": "[20]", "value": 2.5, "unit": "fold"}, {"measurement": "effect on DNA binding by BLM (fluorescence polarization)", "setting": "[21]", "value": "inhibits the ability of BLM to bind DNA"}]}
{"smiles": "O=C(Nc1ccc(Cl)c(Cl)c1)Nc1nnc(-c2ccncc2)s1", "note": "[MLS000559245]", "values": [{"measurement": "activity in radioactivity-based helicase assay", "setting": "[22]", "value": "showed activity"}, {"measurement": "activity in fluorescence-based screening assay", "setting": "[23]", "value": "showed activity"}]}
